Bioassay records: PubChem, several laboratories
Only some compounds are listed: those with a hit (about 4.2% of all), similar ones and a draw of the others.
KCNQ1 block: inhibitors of human KCNQ1 potassium channel | CHO-K1 KCNQ1, FluxOR thallium flux fluorescence; hits give high values | actives 1.3% (n = 310,000) | B-score at 10 µM;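 active = compounds whose thallium flux B-score, printed positive for inhibition, exceeds three library SD while starting fluorescence stays within three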;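 also: channel opened by potassium depolarization with thallium stimulus after 20 min compound exposure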
Cl transport mod: KCC2 (human) Cl- transport modulation | Q9H2X9 | actives 2.2% (n = 190,000) | B-score of Tl+ flux slope (higher = more flux/activation; lower = inhibition) at 10 µM | KCC2 cells, thallium flux FluoZin-2 fluorescence;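 active = thallium flux slope and its plate-corrected score both differing from the plate sample mean at a set confidence after two filtering rounds, in either direction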;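 also: slope of fluorescence scaled to starting intensity during 10 to 20 s after thallium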
hERG rescue: hERG (human) protection from proarrhythmic block | Q12809 | CHO-hERG, FluxOR thallium flux, dofetilide IC70 present | activation (rescue from dofetilide block), less the hit threshold, % at 10 µM | actives 0.51% (n = 310,000);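 active = activation above the mean of controls blocked by dofetilide plus 5 SD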;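 also: thallium influx through hERG after potassium depolarization seen as dye fluorescence rise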
KCNQ1 act: human KCNQ1 channel potentiation or activation. P51787. CHO-K1 KCNQ1, thallium flux FluxOR fluorescence; hits give high values. B-score at 10 µM. actives 0.35% (n = 310,000);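 active = fluorescence ratio B-score, a plate-corrected score, at least three library SD, with initial intensity B-score within 5 SD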
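System: CHO-K1 cells stably expressing KCNQ1 / Medium: assay buffer for compound exposure, DMSO matched across wells / Reagent: thallium- and potassium-containing depolarizing buffer / Compound: one concentration, matched DMSO / Incubation: 20 min compound pretreatment at room temperature / Measured by: kinetic FluxOR fluorescence, 10 s baseline plus 110 s post-stimulus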
AI-2 QS mod: modulators of Vibrio harveyi AI-2 quorum sensing system; actives 0.4% (n = 300,000); AID 2094; activity change, % at 7.5 µM; Vibrio harveyi JMH597 AI-2 luminescence/OD600 ratio, 9 h; hits give low values; strain lacks LuxN and CqsS sensors; 0 = neutral-control median; in the data active = activity change below about -75%, passing the limit was not always enough; inconclusive = no clear call, values can overlap the other calls;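 also: luminescence divided by OD600 gain over 9 h not by final OD600 alone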
SUMO Mot1 rescue: blocks SUMOylation pathway, rescuing yeast Mot1-301 growth; S. cerevisiae Mot1-301 growth rescue, ATP luminescence, 38.5C; percent above DMSO median, 100 means doubled; actives 1% (n = 320,000); growth rescue, % at 18.8 µM;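 active = every valid replicate shows activation above 250% relative to neutral control wells; inactive = the rest, any valid replicate at or below 250%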;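 also: OY570 slx delta 5 strain wells were the positive control but not used for scaling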
KCNQ1 block val: reconfirmed blocker of the human KCNQ1 potassium channel. KCNQ1 cell line, FluxOR thallium flux fluorescence. inhibition, % at 10 µM. actives 93% (n = 1,600). shares compounds with KCNQ1 block;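 active = primary screen active, with duplicate mean exceeding buffer control mean plus 3 SD of buffer wells, cut at about 28% in these data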;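 also: 0% = buffer control ratio and 100% = XE991 inhibitor control ratio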
CHO Tl flux: activity in parental CHO cells lacking KCNQ1. shares compounds with KCNQ1 block. parental CHO-K1, FluxOR thallium flux fluorescence ratio; hits give low values; zero means no signal rise above baseline. fluorescence ratio (Tl flux) at 10 µM. actives 21% (n = 1,600). AID 588366;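 active = mean of duplicate thallium-flux fluorescence ratios in parental host cells more than 5 SD below the buffer control mean, cut at about 0.38 in these data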;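 also: ratio is peak minus minimum fluorescence divided by baseline fluorescence; actives read low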
KCNQ1 APC inh: blocks human KCNQ1 current in automated patch clamp; actives 20% (n = 490); AID 624120; shares compounds with KCNQ1 block; KCNQ1-CHO cells; calls only at 10 µM;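 active = KCNQ1 current drop exceeding 3 SD of negative control wells, seen in both duplicate runs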;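 also: steady state current during a 2 s step from -80 to +40 mV; negative values mean current inhibition and positive values mean potentiation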
KCNQ2 spec: selectivity of KCNQ1 inhibitors: inhibition of rat KCNQ2 channel. inhibition, % at 10 µM. KCNQ2 cells, FluxOR thallium flux fluorescence. actives 71% (n = 1,600). AID 651746. shares compounds with KCNQ1 block;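 active = mean percent inhibition of the KCNQ2 thallium signal more than 5 SD above the buffer-only control wells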;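 also: KCNQ2 expressed in CHO cells; 0% = buffer control wells and 100% = XE-991 inhibitor control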
KCNQ1 KCNE1 spec: KCNQ1 inhibitor that also blocks human KCNQ1/KCNE1 channel; inhibition, % at 10 µM; KCNQ1/KCNE1 cells, FluxOR thallium flux fluorescence; actives 77% (n = 1,600); shares compounds with KCNQ1 block;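 active = mean percent inhibition of duplicate wells above the buffer-only control mean plus 3 SD of those controls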;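 also: 0% = buffer only wells and 100% = XE-991 inhibitor control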
Target sequence (P51787 whole entry, looked up): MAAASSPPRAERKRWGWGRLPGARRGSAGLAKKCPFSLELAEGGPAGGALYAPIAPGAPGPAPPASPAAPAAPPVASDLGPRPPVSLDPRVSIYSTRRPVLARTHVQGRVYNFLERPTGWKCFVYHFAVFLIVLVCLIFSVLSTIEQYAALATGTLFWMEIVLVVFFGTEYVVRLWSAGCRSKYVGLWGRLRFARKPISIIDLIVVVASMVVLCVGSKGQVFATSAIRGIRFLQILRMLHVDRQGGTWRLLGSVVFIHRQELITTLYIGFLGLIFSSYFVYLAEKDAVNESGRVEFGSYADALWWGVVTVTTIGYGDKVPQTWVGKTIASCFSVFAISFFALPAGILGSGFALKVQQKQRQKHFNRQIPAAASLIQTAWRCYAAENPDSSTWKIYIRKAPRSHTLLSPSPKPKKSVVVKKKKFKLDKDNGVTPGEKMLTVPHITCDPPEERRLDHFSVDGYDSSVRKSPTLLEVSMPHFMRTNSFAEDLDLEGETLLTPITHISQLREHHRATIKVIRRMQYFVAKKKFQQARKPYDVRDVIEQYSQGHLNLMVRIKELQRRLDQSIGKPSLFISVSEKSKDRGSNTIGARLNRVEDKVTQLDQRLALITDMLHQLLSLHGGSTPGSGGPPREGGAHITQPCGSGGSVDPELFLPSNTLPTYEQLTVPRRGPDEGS
The depositor's hits bear a star; i = inactive; u = inconclusive; x = not tested or not shown; + = active, no number.

SMILES	KCNQ1 block	Cl transport mod	hERG rescue	KCNQ1 act	AI-2 QS mod	SUMO Mot1 rescue	KCNQ1 block val	CHO Tl flux	KCNQ2 spec	KCNQ1 KCNE1 spec	others
COc1ccc(C)cc1Nc1n[n+](-c2ccccc2)c(-c2ccc(N(C)C)cc2)s1	15*	x	-34	i	5	-15	+	0.22*	i	i
O=C(Oc1ccccc1)n1c(=S)oc2ccccc21	i	0.94	0	i	29	16	x	x	x	x
O=[N+]([O-])c1cc(S(=O)(=O)O)cc([N+](=O)[O-])c1NN(c1ccccc1)c1ccccc1	i	x	-4	i	16	9	x	x	x	x
O=C(Nc1cc(Cl)ccc1N1CCOCC1)c1ccc2c(c1)OCCO2	12*	-0.2	-6	i	15	-16	68*	0.46	83%*	52%*
C=C(C)COc1ccc(-c2[nH]ncc2-c2ccc(OC)cc2)c(O)c1	i	0.98	-11	i	48	-23	x	x	x	x
CCN(CC(=O)NCc1ccc(Cl)cc1)C(=O)/C=C/c1ccccc1	i	x	-4	i	46	3	x	x	x	x
O=C(Nc1cc(Cl)cc(Cl)c1)N1CCCC1	i	0.19	-11	i	-4	-9	x	x	x	x
COc1ccc(NC(=S)Nc2cccc(C(C)=O)c2)cc1OC	i	0.4	-4	i	12	-10	x	x	x	x
c1ccc(-c2nc3ccccc3o2)nc1	i	-0.81	-7	i	24	-25	x	x	x	x
CCN(C1CCCCC1)S(=O)(=O)CCNC(=O)c1ccccc1	i	x	-10	i	12	-15	x	x	x	x
CCn1c(=NC(=O)C2COc3ccccc3O2)sc2c(OC)ccc(OC)c21 (stereo not given)	7*	-2.2	-15	i	11	9	80*	0.39	82%*	126%*
CN(CC(=O)Nc1cccc(F)c1)C(=O)c1cn(-c2ccccc2)nc1-c1ccccc1	8*	x	-19	i	11	-5	74*	0.42	74%*	93%*
COc1cccc(C(=O)NC(=S)Nc2ccc(Cl)cc2C(=O)O)c1	i	-1.2	-5	i	19	-11	x	x	x	x
C=CCn1c(=S)[nH]c2ccccc2c1=O	x	x	x	x	x	1	x	x	x	x
COc1cccc(-c2c[nH]c(=O)[nH]c2=O)c1	i	x	-7	i	-7	2	x	x	x	x
CCCCN(CC)S(=O)(=O)c1ccc2c(c1)CCCN2C(C)=O	i	-0.56	-7	i	10	-22	x	x	x	x
CCN1CCN(CCNC(=O)c2ccc(/C=C3/Sc4ccccc4N(Cc4cccc(Cl)c4)C3=O)cc2)CC1	14*	-0.36	-33	i	-4	-13	80*	0.34*	97%*	145%*
Cc1ccc2[nH]c(C(=O)NN=C3CCCCC3)c(-c3ccccc3)c2c1	i	-0.13	-4	i	12	-1	x	x	x	x
CCCCSc1nnc(-c2ccc(C)cc2)c2ccccc12	11*	0.73	-22	i	4	39	154*	0.43	103%*	175%*	KCNQ1 APC inh=i
CCOC(=O)c1c(NC(=O)CSc2nc3ccccc3o2)sc(C(C)=O)c1C	8*	x	-29	i	39	7	130*	0.43	108%*	112%*	KCNQ1 APC inh=i
CCOC(=O)c1c(NCc2ccccc2)n[nH]c1C	i	-0.78	-8	i	13	-7	x	x	x	x
CCN(CC)C(=O)Cn1cc(S(=O)(=O)CC(=O)Nc2cc(C)on2)c2ccccc21	i	x	-12	i	12	1	x	x	x	x
CC(=O)Nc1cccc(-c2csc(Nc3cc(C)ccn3)n2)c1	6*	x	-17	i	-13	154	70*	0.51	90%*	38%*
CCOC(=O)c1c(C)n(C)c2cc(Br)c(O)c(O)c12	6*	0.091	-5	i	24	1	0	0.5	59%*	i
COc1cccc(Oc2ccc(C(F)(F)F)cc2NC(=O)c2cccc(F)c2)c1	i	0.54	-12	i	31	-26	x	x	x	x
SMILES	KCNQ1 block	Cl transport mod	hERG rescue	KCNQ1 act	AI-2 QS mod	SUMO Mot1 rescue	KCNQ1 block val	CHO Tl flux	KCNQ2 spec	KCNQ1 KCNE1 spec	others
Cn1c(C(=O)OCC(=O)NCc2ccc(F)cc2)cc2occc21	i	x	-10	i	32	301	x	x	x	x
CC(=O)Nc1ccc(S(=O)(=O)NCC(=O)OCC(=O)N2CCCc3ccccc32)cc1	i	-0.47	-1	i	11	1	x	x	x	x
Cc1ccc(O)c(-c2cc(C(F)(F)C(F)F)[nH]n2)c1	6*	x	-16	i	13	96	93*	0.51	105%*	129%*	KCNQ1 APC inh=+
O=S(=O)(c1cccc(NC(=S)Nc2ccc(Br)cc2Cl)c1)N1CCOCC1	9*	1.3	-10	i	23	x	0	0.56	i	i
O=C(c1cncc(Br)c1)N1CCN(S(=O)(=O)c2ccc3ccccc3c2)CC1	x	x	x	x	x	5	x	x	x	x
Cc1ccc(-n2cccn2)c(CN2CCCC(C(=O)c3ccc4c(c3)OCO4)C2)c1 (stereo not given)	8*	x	-17	i	22	-7	66*	0.39	112%*	80%*
CCc1ccc2oc(C(=O)NCC(c3ccc(OC)cc3)N3CCCCC3)c(C)c2c1 (stereo not given)	i	x	-23	i	0	-15	x	x	x	x
CC(C)Cc1cc(C(=O)N2CCN(C(c3ccccc3)c3ccccc3)CC2)no1	7*	0.083	-9	i	20	-5	136*	0.44	109%*	176%*	KCNQ1 APC inh=i
CC(C)Cn1c(=O)c2ccccc2c2ccccc2c1=O	i	1.3	-9	i	25	2	x	x	x	x
O=C1/C(=C\c2cc([N+](=O)[O-])ccc2O)SC(=S)N1Cc1ccc(Cl)cc1	17*	x	-31	i	43	74	165*	0.22*	i	i
